ChEMBL document CHEMBL4138284, “Biomimetic Stereoselective Sulfa-Michael Addition Leads to Platensimycin and Platencin Sulfur Analogues against Methicillin-Resistant Staphylococcus aureus” (J Nat Prod, 2018)
In brackets after ≈: the same amount, converted by molar mass.

The molecules below were run on Staphylococcus aureus (assay: Antibacterial activity against methicillin-resistant Staphylococcus aureus isolate 7 incubated overnight by agar dilution method).
Assay type: functional
Summary of the method: (§1)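 MIC by agar dilution. Strains were grown overnight in LB broth and diluted, then about 10^4 CFU (2 μL spots) were spotted onto LB agar plates containing test compound at 0.5 to 8 μg mL−1 agar. Plates were incubated overnight at 37 °C and inspected for growth. Clinical MSSA and MRSA isolates came from local hospitals.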
`C[C@]12C[C@]34C[C@@H]1C[C@H](O2)[C@H]3[C@](C)(CCC(=O)Nc1c(O)ccc(C(=O)O)c1O)C(=O)C[C@@H]4SC(=O)c1cccc(C(F)(F)F)c1` was tested, and the MIC was 2 µg/mL (≈ 3.09 µM).
In the case of `C[C@]12C[C@]34C[C@@H]1C[C@H](O2)[C@H]3[C@](C)(CCC(=O)Nc1c(O)ccc(C(=O)O)c1O)C(=O)C[C@@H]4SC(=O)c1ccc(F)cc1`, the MIC is reported as 1 µg/mL (≈ 1.67 µM).

What follows are molecules tested on Staphylococcus aureus (assay: Antibacterial activity against methicillin-resistant Staphylococcus aureus isolate 5 incubated overnight by agar dilution method).
Assay type: functional
Summary of the method: as §1
In the case of `C[C@]12C[C@]34C[C@@H]1C[C@H](O2)[C@H]3[C@](C)(CCC(=O)Nc1c(O)ccc(C(=O)O)c1O)C(=O)C[C@@H]4SC(=O)c1cccc(C(F)(F)F)c1`, the MIC is reported as 1 µg/mL (≈ 1.54 µM).
`C[C@]12C[C@]34C[C@@H]1C[C@H](O2)[C@H]3[C@](C)(CCC(=O)Nc1c(O)ccc(C(=O)O)c1O)C(=O)C[C@@H]4SC(=O)c1ccc(F)cc1` gave an MIC of 2 µg/mL (≈ 3.35 µM).

Each molecule was assayed on Staphylococcus aureus (assay: Antibacterial activity against methicillin-sensitive Staphylococcus aureus isolate 4 incubated overnight by agar dilution method).
Assay type: functional
Summary of the method: as §1
For `C[C@]12C[C@]34C[C@@H]1C[C@H](O2)[C@H]3[C@](C)(CCC(=O)Nc1c(O)ccc(C(=O)O)c1O)C(=O)C[C@@H]4SC(=O)c1cccc(C(F)(F)F)c1`, the MIC was 0.5 µg/mL (≈ 0.772 µM).
Work on `C[C@]12C[C@]34C[C@@H]1C[C@H](O2)[C@H]3[C@](C)(CCC(=O)Nc1c(O)ccc(C(=O)O)c1O)C(=O)C[C@@H]4SC(=O)c1ccc(F)cc1` yielded an MIC of 1 µg/mL (≈ 1.67 µM).

Each molecule was assayed on Staphylococcus aureus (assay: Antibacterial activity against methicillin-resistant Staphylococcus aureus isolate 8 incubated overnight by agar dilution method).
Assay type: functional
Summary of the method: as §1
`C[C@]12C[C@]34C[C@@H]1C[C@H](O2)[C@H]3[C@](C)(CCC(=O)Nc1c(O)ccc(C(=O)O)c1O)C(=O)C[C@@H]4SC(=O)c1cccc(C(F)(F)F)c1` showed an MIC of 1 µg/mL (≈ 1.54 µM).
`C[C@]12C[C@]34C[C@@H]1C[C@H](O2)[C@H]3[C@](C)(CCC(=O)Nc1c(O)ccc(C(=O)O)c1O)C(=O)C[C@@H]4SC(=O)c1ccc(F)cc1` showed an MIC of 2 µg/mL (≈ 3.35 µM).

What follows are molecules tested on Staphylococcus aureus (assay: Antibacterial activity against methicillin-sensitive Staphylococcus aureus isolate 2 incubated overnight by agar dilution method).
Assay type: functional
Summary of the method: as §1
Molecule `C[C@]12C[C@]34C[C@@H]1C[C@H](O2)[C@H]3[C@](C)(CCC(=O)Nc1c(O)ccc(C(=O)O)c1O)C(=O)C[C@@H]4SC(=O)c1cccc(C(F)(F)F)c1` has an MIC of 1 µg/mL (≈ 1.54 µM).
Molecule `C[C@]12C[C@]34C[C@@H]1C[C@H](O2)[C@H]3[C@](C)(CCC(=O)Nc1c(O)ccc(C(=O)O)c1O)C(=O)C[C@@H]4SC(=O)c1ccc(F)cc1` has an MIC of 1 µg/mL (≈ 1.67 µM).

Each molecule was assayed on Staphylococcus aureus (assay: Antibacterial activity against methicillin-resistant Staphylococcus aureus isolate 9 incubated overnight by agar dilution method).
Assay type: functional
Summary of the method: as §1
`C[C@]12C[C@]34C[C@@H]1C[C@H](O2)[C@H]3[C@](C)(CCC(=O)Nc1c(O)ccc(C(=O)O)c1O)C(=O)C[C@@H]4SC(=O)c1cccc(C(F)(F)F)c1` showed an MIC of 1 µg/mL (≈ 1.54 µM).
For `C[C@]12C[C@]34C[C@@H]1C[C@H](O2)[C@H]3[C@](C)(CCC(=O)Nc1c(O)ccc(C(=O)O)c1O)C(=O)C[C@@H]4SC(=O)c1ccc(F)cc1`, the MIC was 1 µg/mL (≈ 1.67 µM).

What follows are molecules tested on Staphylococcus aureus (assay: Antibacterial activity against methicillin-resistant Staphylococcus aureus isolate 10 incubated overnight by agar dilution method).
Assay type: functional
Summary of the method: as §1
Molecule `C[C@]12C[C@]34C[C@@H]1C[C@H](O2)[C@H]3[C@](C)(CCC(=O)Nc1c(O)ccc(C(=O)O)c1O)C(=O)C[C@@H]4SC(=O)c1cccc(C(F)(F)F)c1` has an MIC of 1 µg/mL (≈ 1.54 µM).
Molecule `C[C@]12C[C@]34C[C@@H]1C[C@H](O2)[C@H]3[C@](C)(CCC(=O)Nc1c(O)ccc(C(=O)O)c1O)C(=O)C[C@@H]4SC(=O)c1ccc(F)cc1` has an MIC of 1 µg/mL (≈ 1.67 µM).

Each molecule was assayed on Staphylococcus aureus (assay: Antibacterial activity against methicillin-sensitive Staphylococcus aureus isolate 1 incubated overnight by agar dilution method).
Assay type: functional
Summary of the method: as §1
`C[C@]12C[C@]34C[C@@H]1C[C@H](O2)[C@H]3[C@](C)(CCC(=O)Nc1c(O)ccc(C(=O)O)c1O)C(=O)C[C@@H]4SC(=O)c1cccc(C(F)(F)F)c1` showed an MIC of 1 µg/mL (≈ 1.54 µM).
Molecule `C[C@]12C[C@]34C[C@@H]1C[C@H](O2)[C@H]3[C@](C)(CCC(=O)Nc1c(O)ccc(C(=O)O)c1O)C(=O)C[C@@H]4SC(=O)c1ccc(F)cc1` has an MIC of 1 µg/mL (≈ 1.67 µM).

These molecules were tested on Staphylococcus aureus (assay: Antibacterial activity against Staphylococcus aureus ATCC 29213 incubated overnight by agar dilution method).
Assay type: functional
Summary of the method: as §1
`C[C@]12C[C@]34C[C@@H]1C[C@H](O2)[C@H]3[C@](C)(CCC(=O)Nc1c(O)ccc(C(=O)O)c1O)C(=O)C[C@@H]4SC(=O)c1cccc(C(F)(F)F)c1` showed an MIC of 2 µg/mL (≈ 3.09 µM).
`C[C@]12C[C@]34C[C@@H]1C[C@H](O2)[C@H]3[C@](C)(CCC(=O)Nc1c(O)ccc(C(=O)O)c1O)C(=O)C[C@@H]4SC(=O)c1ccc(F)cc1` was tested, and the MIC was 1 µg/mL (≈ 1.67 µM).

The molecules below were run on Staphylococcus aureus (assay: Antibacterial activity against methicillin-sensitive Staphylococcus aureus isolate 3 incubated overnight by agar dilution method).
Assay type: functional
Summary of the method: as §1
Molecule `C[C@]12C[C@]34C[C@@H]1C[C@H](O2)[C@H]3[C@](C)(CCC(=O)Nc1c(O)ccc(C(=O)O)c1O)C(=O)C[C@@H]4SC(=O)c1cccc(C(F)(F)F)c1` has an MIC of 1 µg/mL (≈ 1.54 µM).
For `C[C@]12C[C@]34C[C@@H]1C[C@H](O2)[C@H]3[C@](C)(CCC(=O)Nc1c(O)ccc(C(=O)O)c1O)C(=O)C[C@@H]4SC(=O)c1ccc(F)cc1`, the MIC was 1 µg/mL (≈ 1.67 µM).

These molecules were tested on Staphylococcus aureus (assay: Antibacterial activity against methicillin-resistant Staphylococcus aureus isolate 6 incubated overnight by agar dilution method).
Assay type: functional
Summary of the method: as §1
Molecule `C[C@]12C[C@]34C[C@@H]1C[C@H](O2)[C@H]3[C@](C)(CCC(=O)Nc1c(O)ccc(C(=O)O)c1O)C(=O)C[C@@H]4SC(=O)c1cccc(C(F)(F)F)c1` has an MIC of 1 µg/mL (≈ 1.54 µM).
For `C[C@]12C[C@]34C[C@@H]1C[C@H](O2)[C@H]3[C@](C)(CCC(=O)Nc1c(O)ccc(C(=O)O)c1O)C(=O)C[C@@H]4SC(=O)c1ccc(F)cc1`, the MIC was 1 µg/mL (≈ 1.67 µM).

Each molecule was assayed on Staphylococcus aureus (assay: Antibacterial activity against methicillin-resistant Staphylococcus aureus isolate 11 incubated overnight by agar dilution method).
Assay type: functional
Summary of the method: as §1
For `C[C@]12C[C@]34C[C@@H]1C[C@H](O2)[C@H]3[C@](C)(CCC(=O)Nc1c(O)ccc(C(=O)O)c1O)C(=O)C[C@@H]4SC(=O)c1cccc(C(F)(F)F)c1`, the MIC was 2 µg/mL (≈ 3.09 µM).
With `C[C@]12C[C@]34C[C@@H]1C[C@H](O2)[C@H]3[C@](C)(CCC(=O)Nc1c(O)ccc(C(=O)O)c1O)C(=O)C[C@@H]4SC(=O)c1ccc(F)cc1` the MIC was 2 µg/mL (≈ 3.35 µM).
